Results published in ChEMBL document CHEMBL4706621, “An attempt to chemically state the cross-talk between monomers of COX homodimers by double/hybrid inhibitors mofezolac-spacer-mofezolac and mofezolac-spacer-arachidonic acid” (Eur J Med Chem, 2021).

How the values were obtained:
[1] = Selectivity index, ratio of IC50 for human COX-2 to IC50 for ovine COX-1
In short: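 Selectivity index is calculated as COX-2 IC50 divided by COX-1 IC50, each taken from the colorimetric TMPD peroxidase assay with arachidonic acid substrate.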

[2] = target: T1, Prostaglandin G/H synthase 1 (Ovis aries, UniProt P05979); test: Inhibition of ovine COX-1 assessed as peroxidase activity using arachidonic acid as substrate by colorimetric method
T1 sequence (P05979 whole entry): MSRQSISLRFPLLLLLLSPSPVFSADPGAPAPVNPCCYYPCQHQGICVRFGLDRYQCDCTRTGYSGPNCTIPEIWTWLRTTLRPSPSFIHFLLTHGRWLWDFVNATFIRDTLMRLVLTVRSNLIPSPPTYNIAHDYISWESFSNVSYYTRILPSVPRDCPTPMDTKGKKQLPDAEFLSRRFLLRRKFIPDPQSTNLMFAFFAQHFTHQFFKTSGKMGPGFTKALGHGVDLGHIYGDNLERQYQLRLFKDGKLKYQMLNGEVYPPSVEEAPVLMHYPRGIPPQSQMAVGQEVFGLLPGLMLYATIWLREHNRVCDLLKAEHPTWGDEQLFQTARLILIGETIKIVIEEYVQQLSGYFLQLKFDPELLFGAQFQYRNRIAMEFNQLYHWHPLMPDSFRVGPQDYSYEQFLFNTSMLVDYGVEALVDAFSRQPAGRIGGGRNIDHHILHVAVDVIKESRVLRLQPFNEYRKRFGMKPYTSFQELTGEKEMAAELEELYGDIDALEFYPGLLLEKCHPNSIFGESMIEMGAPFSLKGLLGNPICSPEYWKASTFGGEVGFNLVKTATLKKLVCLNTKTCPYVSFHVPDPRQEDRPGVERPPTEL
In short: (§1)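 Colorimetric COX inhibitor screening kit measuring cyclooxygenase peroxidase activity on arachidonic acid substrate, read as oxidized TMPD at 590 nm. Compound stocks are made in DMSO. IC50 is the mean of at least three independent measurements. Percent inhibition is taken at the highest final inhibitor concentration, 50 µM.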

[3] = target: T2, Prostaglandin G/H synthase 2 (Homo sapiens, UniProt P35354); test: Inhibition of human COX-2 assessed as peroxidase activity using arachidonic acid as substrate by colorimetric method; in short: as §1
T2 sequence (P35354 whole entry): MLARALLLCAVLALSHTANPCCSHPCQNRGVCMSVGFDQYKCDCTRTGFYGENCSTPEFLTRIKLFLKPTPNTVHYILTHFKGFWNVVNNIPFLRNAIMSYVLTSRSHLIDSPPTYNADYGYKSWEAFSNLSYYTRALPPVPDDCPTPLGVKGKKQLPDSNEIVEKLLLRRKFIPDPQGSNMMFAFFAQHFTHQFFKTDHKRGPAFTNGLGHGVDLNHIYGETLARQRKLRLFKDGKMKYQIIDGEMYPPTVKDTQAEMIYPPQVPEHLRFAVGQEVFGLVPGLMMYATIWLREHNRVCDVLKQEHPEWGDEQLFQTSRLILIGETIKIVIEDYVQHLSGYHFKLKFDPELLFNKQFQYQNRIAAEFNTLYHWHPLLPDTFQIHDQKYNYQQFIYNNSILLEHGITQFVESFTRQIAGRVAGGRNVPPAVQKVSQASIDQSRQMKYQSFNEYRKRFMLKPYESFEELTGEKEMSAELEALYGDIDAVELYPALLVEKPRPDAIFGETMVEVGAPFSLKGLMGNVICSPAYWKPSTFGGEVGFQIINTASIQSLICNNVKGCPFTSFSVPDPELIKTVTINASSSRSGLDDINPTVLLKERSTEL

[4] = target: T3, Prostaglandin G/H synthase 1 (Ovis aries) (UniProt P05979); test: Inhibition of ovine COX-1 assessed as peroxidase activity using arachidonic acid as substrate at 50 uM by colorimetric method; in short: as §1
T3 sequence (whole entry): T1 sequence (P05979 whole entry)

[5] = target: T4, Prostaglandin G/H synthase 2 (Homo sapiens) (UniProt P35354); test: Inhibition of human COX-2 assessed as peroxidase activity using arachidonic acid as substrate at 50 uM by colorimetric method; in short: as §1
T4 sequence (whole entry): T2 sequence (P35354 whole entry)

Plasma [6] = test: Anticoagulant activity in human plasma assessed as prothrombin time at 100 uM; format: functional
In short: (§2)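 Human platelet-poor plasma from whole blood (n=3) by differential centrifugation, run on a coagulation analyzer. Compounds at 100 µM incubated with plasma 15 min at room temperature, then 2 min at 37 °C. For aPTT, cephalin is added for 2 min and clotting is started with 0.025 M CaCl2. For PT, PBS is added for 3 min and clotting is started with calcium thromboplastin. Clotting time is read in seconds at 37 °C. Negative control is 1% DMSO; positive control is 100 µM rivaroxaban.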

[7] = Hemolytic activity against human erythrocytes assessed as hemolysis incubated for 3 hrs by spectrophotometric analysis relative to control; format: ADME, cell-based, Erythrocyte; conditions: read-out: Activity
In short: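 Citrated human blood (n=3) centrifuged at 2500 rpm for 15 min. The erythrocyte pellet is washed three times and resuspended in PBS pH 7.4. Compounds are incubated with the erythrocytes for 3 h at 37 °C. After centrifugation, released hemoglobin is read at 540 nm. Controls are 1% DMSO (negative) and 1% Triton X-100 (positive). Below 10% counts as non-hemolytic.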

Plasma [8] = test: Anticoagulant activity in human plasma assessed as activated partial thromboplastin time at 100 uM; format: functional; in short: as §2
Plasma [9] = test: Antiplatelet activity in human platelet-rich plasma assessed as inhibition of arachidonic acid-induced platelet aggregation by turbidimetric method; format: functional
In short: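 Platelet-rich and platelet-poor plasma prepared from human whole blood (n=3) by differential centrifugation. Compounds pre-incubated in PRP for 2 min, then aggregation is induced with 500 µM arachidonic acid and followed turbidimetrically in an aggregometer. IC50 is determined from several concentrations, in triplicate. Acetylsalicylic acid is the positive control; 1% DMSO vehicle is the negative control.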

Vero [10] = test: Cytotoxicity against African green monkey Vero cells at 10 uM measured after 48 hrs by MTT assay relative to control; format: cell-based; conditions: chlorocebus sabaeus
In short: (§3)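 Vero cells grown at 37 °C in 5% CO2 in medium with 10% inactivated FBS. Cells seeded at 3.2×10^4 per well and grown 24 h, then exposed to compounds for 48 h (n = 4). Control is DMEM with 10% FBS and 1% DMSO. MTT (2.5 mg/mL solution) is added for 3 h, formazan is dissolved in DMSO and absorbance is read at 570 nm. Viability is given as % of untreated cells, mean ± SD.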

Vero [11] = test: Cytotoxicity against African green monkey Vero cells at 100 uM measured after 48 hrs by MTT assay relative to control; format: cell-based; conditions: chlorocebus sabaeus; in short: as §3
[12] = Genotoxicity in Salmonella typhimurium TA102 at 10 to 500 uM by AMES test; format: toxicity; conditions: salmonella enterica subsp. enterica serovar typhimurium, dose 10-500 µM
In short: (§4)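 Ames reverse mutation to histidine prototrophy using S. typhimurium TA97, TA98, TA100 and TA102. Compounds are dissolved in DMSO and tested at 10, 100 and 500 µM.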

[13] = Mutagenicity in Escherichia coli PQ37 at 10 to 500 uM by SOS-chromotest; format: toxicity; conditions: dose 10-500 µM
In short: (§5)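 SOS chromotest spot assay with E. coli PQ35 and PQ37. An overnight culture is diluted in LB and grown at 37 °C to 2×10^8 bacteria/mL. Then 0.1 mL is mixed in top agar and poured on M63 plates. 10 µL of compound in DMSO (10, 100 or 500 µM) is spotted centrally and plates are incubated overnight at 37 °C. A blue ring around the inhibition zone indicates genotoxicity. Run in triplicate with 4-NQO as positive control.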

[14] = Genotoxicity in Salmonella typhimurium TA98 at 10 to 500 uM by AMES test; format: toxicity; conditions: salmonella enterica subsp. enterica serovar typhimurium, dose 10-500 µM; in short: as §4
[15] = Genotoxicity in Salmonella typhimurium TA100 at 10 to 500 uM by AMES test; format: toxicity; conditions: salmonella enterica subsp. enterica serovar typhimurium, dose 10-500 µM; in short: as §4
[16] = Mutagenicity in Escherichia coli PQ35 at 10 to 500 uM by SOS-chromotest; format: toxicity; conditions: dose 10-500 µM; in short: as §5
[17] = Genotoxicity in Salmonella typhimurium TA97 at 10 to 500 uM by AMES test; format: toxicity; conditions: salmonella enterica subsp. enterica serovar typhimurium, dose 10-500 µM; in short: as §4

Structure (SMILES)	Ratio IC50 [1]	IC50 [2]	IC50 [3]	inhibition [4]	inhibition [5]	IC50 (Plasma [9])	PT (Plasma [6])	hemolysis at 3 h [7]	APTT (Plasma [8])	Activity (Vero [10])	Activity (Vero [11])	Activity [12]	Activity [13]	Activity [14]	Activity [15]	Activity [16]	Activity [17]
COc1ccc(-c2noc(CC(=O)NCCCCCCNC(=O)Cc3onc(-c4ccc(OC)cc4)c3-c3ccc(OC)cc3)c2-c2ccc(OC)cc2)cc1	> 5.5	9000 nM	> 50000 nM	50%	–	–	–	–	–	–	–	–	–	–	–	–	–
COc1ccc(-c2noc(CC(=O)NCCNC(=O)Cc3onc(-c4ccc(OC)cc4)c3-c3ccc(OC)cc3)c2-c2ccc(OC)cc2)cc1	9	13 nM	120 nM	75%	45%	–	–	–	–	–	–	–	–	–	–	–	–
CCCCC/C=C\C/C=C\C/C=C\C/C=C\CCCC(=O)Nc1ccc(NC(=O)Cc2onc(-c3ccc(OC)cc3)c2-c2ccc(OC)cc2)cc1	–	50 nM	> 50000 nM	66%	–	610 nM	15.3 s	0%	55.6 s	93%	79%	–	–	–	–	–	–
CCCCC/C=C\C/C=C\C/C=C\C/C=C\CCCC(=O)NCCCCNC(=O)Cc1onc(-c2ccc(OC)cc2)c1-c1ccc(OC)cc1	0.05	–	800 nM	57%	61%	–	–	–	–	–	–	–	–	–	–	–	–
COc1ccc(-c2noc(CC(=O)NCc3ccc(CNC(=O)Cc4onc(-c5ccc(OC)cc5)c4-c4ccc(OC)cc4)cc3)c2-c2ccc(OC)cc2)cc1	–	> 50000 nM	> 50000 nM	–	–	–	–	–	–	–	–	–	–	–	–	–	–
CC(=O)Oc1ccccc1C(=O)O [ASPIRIN]	–	–	–	–	–	1110 nM	14.6 s	0%	50.3 s	100%	95%	Non-Toxic	Non-Toxic	Non-Toxic	Non-Toxic	Non-Toxic	Non-Toxic
COc1ccc(-c2noc(CC(=O)NCCCCCCCCCCCCNC(=O)Cc3onc(-c4ccc(OC)cc4)c3-c3ccc(OC)cc3)c2-c2ccc(OC)cc2)cc1	> 7	7100 nM	> 50000 nM	40%	–	–	–	–	–	–	–	–	–	–	–	–	–

Second part, led by results:

Ratio IC50 [1]	IC50 [2]	IC50 [3]	inhibition [4]	inhibition [5]	IC50 (Plasma [9])	Structure (SMILES)	PT (Plasma [6])	hemolysis at 3 h [7]	APTT (Plasma [8])	Activity (Vero [10])	Activity (Vero [11])	Activity [12]	Activity [13]	Activity [14]	Activity [15]	Activity [16]	Activity [17]
> 9	5500 nM	> 50000 nM	74%	–	–	COc1ccc(-c2noc(CC(=O)NCCCCNC(=O)Cc3onc(-c4ccc(OC)cc4)c3-c3ccc(OC)cc3)c2-c2ccc(OC)cc2)cc1	–	–	–	–	–	–	–	–	–	–	–
4	75 nM	300 nM	85%	71%	–	COc1ccc(-c2noc(CC(=O)Nc3ccc(-c4ccc(N)cc4)cc3)c2-c2ccc(OC)cc2)cc1	–	–	–	–	–	–	–	–	–	–	–
0.02	24000 nM	500 nM	74%	79%	–	COc1ccc(-c2noc(CC(=O)Nc3ccc(N)cc3)c2-c2ccc(OC)cc2)cc1	–	–	–	–	–	–	–	–	–	–	–
> 625	80 nM	> 50000 nM	73%	–	440 nM	COc1ccc(-c2noc(CC(=O)Nc3ccc(-c4ccc(NC(=O)Cc5onc(-c6ccc(OC)cc6)c5-c5ccc(OC)cc5)cc4)cc3)c2-c2ccc(OC)cc2)cc1	15.1 s	0%	46.5 s	100%	92%	Non-Toxic	Non-Toxic	Non-Toxic	Non-Toxic	Non-Toxic	Non-Toxic
–	–	–	–	–	450 nM	COc1ccc(-c2noc(CC(=O)O)c2-c2ccc(OC)cc2)cc1 [MOFEZOLAC]	14.2 s	0%	50.8 s	97%	91%	Non-Toxic	Non-Toxic	Non-Toxic	Non-Toxic	Non-Toxic	Non-Toxic
3.7	950 nM	3500 nM	100%	51%	–	COc1ccc(-c2noc(CC(=O)NCCCCN)c2-c2ccc(OC)cc2)cc1	–	–	–	–	–	–	–	–	–	–	–
